In ChEMBL document CHEMBL4177719, “Synthesis and evaluation of biaryl derivatives for structural characterization of selective monoamine oxidase B inhibitors toward Parkinson's disease therapy” (Bioorg Med Chem, 2018):
pIC50, pKi: −log10 of the molar value. Active and inactive are the calls of the source. The calls are words filed in the database; no cut-off is given here.

Legend:
[1] = biological target: T1, Amine oxidase [flavin-containing] B (Homo sapiens, UniProt P27338); test: Inhibition of recombinant human MAO-B using benzylamine as substrate preincubated for 15 mins followed by substrate addition measured after 20 mins by amplex red reagent based spectrophotometric assay
T1 sequence (P27338 whole entry): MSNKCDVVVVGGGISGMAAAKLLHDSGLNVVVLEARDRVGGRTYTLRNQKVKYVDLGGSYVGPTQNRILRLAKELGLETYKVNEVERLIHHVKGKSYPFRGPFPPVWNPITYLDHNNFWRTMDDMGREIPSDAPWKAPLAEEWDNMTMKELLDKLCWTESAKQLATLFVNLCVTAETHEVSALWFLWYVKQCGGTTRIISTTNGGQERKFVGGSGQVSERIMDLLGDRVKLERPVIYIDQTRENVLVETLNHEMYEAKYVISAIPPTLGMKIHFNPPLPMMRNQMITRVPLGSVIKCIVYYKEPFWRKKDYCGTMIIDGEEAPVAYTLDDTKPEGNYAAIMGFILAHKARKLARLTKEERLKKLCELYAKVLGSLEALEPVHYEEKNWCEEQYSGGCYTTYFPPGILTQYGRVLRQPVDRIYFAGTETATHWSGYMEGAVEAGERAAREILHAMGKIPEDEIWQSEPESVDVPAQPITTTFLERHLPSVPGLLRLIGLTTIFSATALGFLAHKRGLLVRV

[2] = biological target: T2, Amine oxidase [flavin-containing] A (Homo sapiens, UniProt P21397); test: Inhibition of recombinant human MAO-A using p-tyramine as substrate preincubated for 15 mins followed by substrate addition measured after 20 mins by amplex red reagent based spectrophotometric assay
T2 sequence (P21397 whole entry): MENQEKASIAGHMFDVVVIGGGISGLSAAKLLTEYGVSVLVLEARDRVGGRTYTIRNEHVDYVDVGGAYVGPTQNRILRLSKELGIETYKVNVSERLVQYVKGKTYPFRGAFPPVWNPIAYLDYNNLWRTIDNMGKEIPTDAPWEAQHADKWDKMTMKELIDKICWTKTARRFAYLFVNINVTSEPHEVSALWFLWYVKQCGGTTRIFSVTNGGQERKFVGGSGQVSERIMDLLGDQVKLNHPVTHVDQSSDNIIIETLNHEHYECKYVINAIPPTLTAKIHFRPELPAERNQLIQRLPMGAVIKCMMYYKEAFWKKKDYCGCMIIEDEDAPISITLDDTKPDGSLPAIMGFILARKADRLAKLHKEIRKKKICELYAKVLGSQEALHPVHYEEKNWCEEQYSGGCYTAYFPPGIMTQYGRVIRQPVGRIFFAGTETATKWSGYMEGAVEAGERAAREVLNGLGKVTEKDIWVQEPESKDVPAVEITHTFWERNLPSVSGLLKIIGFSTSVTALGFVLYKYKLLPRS
Method in brief: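 Recombinant human MAO-A with compounds at final 10⁻⁵–10 µM, preincubated 15 min at 37 °C in 50 mM sodium phosphate, pH 7.4. Reaction started by adding 200 µM Amplex Red, 2 U/mL horseradish peroxidase and 2 mM p-tyramine. IC50 came from dose-response curves in quadruplicate, as mean ± S.E.M.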

Homo sapiens = species: Homo sapiens; test: Selectivity index, ratio of IC50 for recombinant human MAO-A to IC50 for recombinant human MAO-B
Mus musculus [3] = test: Anti-parkinson's activity in MPTP-induced C57Bl/6 mouse model of Parkinson's disease assessed as restoration of motor ability by measuring ascending ability to reach stable position at 30 mg/kg, po administered for 3 consecutive days measured 6 days after MPTP injection by coathanger method; format: functional, organism-based
Method in brief: (§1)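 Male C57Bl/6 mice, 10 weeks old, 23–25 g (n = 5-8 per group). MPTP-HCl 20 mg/kg i.p., given as 4 injections at 2 h intervals. Drug 30 mg/kg/day p.o. for 3 consecutive days spanning MPTP dosing. Vehicle was 12.5% castor oil/ethanol (equal parts) in distilled water. Saline-treated controls.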

Mus musculus [4] = test: Restoration of MPTP-induced tyrosine hydroxylase enzyme activity loss in C57Bl/6 mouse assessed as enzyme activity loss in DAergic neurons of substantia nigra pars compacta at 30 mg/kg, po administered for 3 consecutive days measured 6 days after MPTP injection by DAB staining based microscopic method; format: functional; method in brief: as §1
Mus musculus [5] = test: (§2) Anti-parkinson's activity in MPTP-induced C57Bl/6 mouse model of Parkinson's disease assessed as restoration of motor ability at 30 mg/kg, po administered for 3 consecutive days measured 6 days after MPTP injection by vertical grid test; format: functional, organism-based; method in brief: as §1
[6] = biological target: T1, Amine oxidase [flavin-containing] B; test: Competitive inhibition of recombinant human MAO-B using varying level of benzylamine substrate preincubated for 15 mins followed by substrate addition measured after 20 mins by Lineweaver-Burk plot analysis
Method in brief: (§3)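 Recombinant human MAO-B with benzylamine at 0.065, 0.125, 0.25, 0.5, 1, 2 and 4 mM, with inhibitor at 0, 0.3, 1 and 3 nM. Amplex Red/HRP H2O2-coupled fluorescence in 50 mM sodium phosphate pH 7.4 at 37 °C. Initial rates taken from progression curves; Lineweaver-Burk double-reciprocal analysis.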

[7] = biological target: T1, Amine oxidase [flavin-containing] B; test: Competitive inhibition of recombinant human MAO-B assessed as Vmax for substrate using varying level of benzylamine substrate preincubated for 15 mins followed by substrate addition measured after 20 mins by Lineweaver-Burk plot analysis; method in brief: as §3
Mus musculus [8] = test: Anti-parkinson's activity in MPTP-induced C57Bl/6 mouse model of Parkinson's disease assessed as restoration of MPTP-induced weight loss at 30 mg/kg, po administered for 3 consecutive days; format: functional, organism-based; method in brief: as §1
Mus musculus [9] = test: as §2, with “MPTP-induced reduction in TH-immunoreactive fiber density in striatum” for “motor ability”, “DAB staining based microscopic method” for “vertical grid test”; format: functional, organism-based; method in brief: as §1

SMILES	pIC50 [1]	pIC50 [2]	Ratio IC50 (Homo sapiens)	further results
Nc1ccc(OCc2ccccc2F)cc1	< 5.00	< 4.52	–	–
NCCc1ccc(OCc2ccccc2Cl)cc1	5.55	< 5.00	> 3.5	–
Nc1ccc(OCc2ccc(C(F)(F)F)cc2)cc1	6.40	< 4.00	> 240	–
NCc1ccc(OCc2cccc(Cl)c2)cc1	6.59	< 4.00	> 380	–
Nc1ccc(OCc2cccc(F)c2)cc1	5.61	< 4.00	> 40	–
NCCc1ccc(OCc2ccccc2F)cc1	6.40	< 5.00	> 25	–
NCCc1ccc(-c2ccc(F)cc2)cc1	5.17	< 5.00	> 1.5	–
NC(=O)c1ccc(OCc2ccc(C(F)(F)F)cc2)cc1	6.19	< 4.00	> 150	–
NCCc1ccc(OCc2cccc(F)c2)cc1	6.71	< 4.00	> 510	–
NCCc1ccc(-c2cccc(Cl)c2)cc1	5.68	< 5.00	> 4.7	–
NCCc1ccc(-c2cccc(F)c2)cc1	< 5.00	< 5.00	–	–
NC(=O)c1ccc(OCc2ccc(F)cc2)cc1	6.57	< 4.00	> 360	–
NCCc1ccc(OCc2cccc(C(F)(F)F)c2)cc1	6.96	< 4.00	> 900	–
NC(=O)c1ccc(OCc2ccccc2C(F)(F)F)cc1	5.69	< 4.00	> 49	–
NCCc1ccc(-c2ccc(Cl)cc2)cc1	6.20	< 5.00	> 16	–
NC(=O)c1ccc(OCc2ccccc2F)cc1	5.98	< 4.00	> 95	–
NCc1ccc(OCc2ccccc2F)cc1	5.84	< 4.00	> 68	–
NC(=O)c1ccc(OCc2cccc(C(F)(F)F)c2)cc1	5.96	< 4.00	> 90	–
NCc1ccc(OCc2ccccc2C(F)(F)F)cc1	5.50	< 4.00	> 32	–
COc1ccc(-c2ccc(CCN)cc2)cc1	5.24	< 5.00	> 1.7	–
NCCc1ccc(-c2ccccc2Cl)cc1	5.08	< 5.00	> 1.2	–
NCc1ccc(OCc2ccc(Cl)cc2)cc1	6.36	< 4.52	> 68	–
Nc1ccc(OCc2cccc(C(F)(F)F)c2)cc1	5.82	< 4.00	> 66	–

SMILES	pIC50 [1]	pIC50 [2]	Ratio IC50 (Homo sapiens)	further results
NCc1ccc(OCc2cccc(F)c2)cc1	6.03	< 4.00	> 100	–
COc1ccc(COc2ccc(CN)cc2)cc1	6.55	< 4.00	> 350	–
Nc1ccc(OCc2ccccc2C(F)(F)F)cc1	< 5.00	< 4.00	–	–
NCCc1ccc(-c2cccc(C(F)(F)F)c2)cc1	5.80	< 5.00	> 6.4	–
NCCc1ccc(OCc2ccc(F)cc2)cc1	6.96	< 4.00	> 910	–
NCc1ccc(OCc2cccc(C(F)(F)F)c2)cc1	6.41	< 4.00	> 250	–
Cl.NCCc1ccc(OCc2ccc(C(F)(F)F)cc2)cc1	8.05	< 4.00	> 11000	Activity (Mus musculus [3]): Active; Activity (Mus musculus [4]): 38%; Activity (Mus musculus [5]): Active; pKi [6]: 8.16; Vmax [7]: 5.86 ×10⁷ U/min; Activity (Mus musculus [8]): Active; Activity (Mus musculus [9]): Active
NCc1ccc(OCc2ccc(F)cc2)cc1	6.34	< 4.00	> 220	–
NCCc1ccc(-c2ccc(C(F)(F)F)cc2)cc1	7.39	< 5.00	> 240	–
NCc1ccc(OCc2ccccc2)cc1	5.49	< 4.00	> 31	–
CC(=O)N[C@H]1CC(=O)N(c2ccc(OCc3cccc(F)c3)cc2)C1 [SEMBRAGILINE]	7.80	–	–	–
NCCc1ccc(-c2ccccc2F)cc1	< 5.00	< 5.00	–	–
COc1cccc(COc2ccc(CN)cc2)c1	6.76	< 4.52	> 170	–
COc1cccc(-c2ccc(CCN)cc2)c1	5.30	< 5.00	> 1.9	–
NCCc1ccc(OCc2ccc(Cl)cc2)cc1	7.23	< 4.00	> 1600	–
NCCc1ccc(OCc2cccc(Cl)c2)cc1	7.21	< 4.00	> 1600	–
Nc1ccc(OCc2ccc(F)cc2)cc1	5.48	< 4.00	> 30	–
COc1ccc(CN[C@@H](C)C(N)=O)cc1	< 5.00	< 5.00	–	–
NCc1ccc(OCc2ccc(C(F)(F)F)cc2)cc1	6.87	< 4.00	> 730	–
NC(=O)c1ccc(OCc2cccc(F)c2)cc1	5.81	< 4.00	> 65	–
COc1cccc(COc2ccc(CCN)cc2)c1	6.52	< 5.00	> 33	–
NCCc1ccc(OCc2ccccc2C(F)(F)F)cc1	5.74	< 4.00	> 55	–
